From ChEMBL document CHEMBL1152495, “Synthesis and antimicrobial studies of novel methylene bridged benzisoxazolyl imidazo[2,1-b][1,3,4]thiadiazole derivatives” (2009)
≈ marks a conversion by molar mass, not a printed value.

Each molecule was assayed on Staphylococcus aureus (assay: Antibacterial activity against Staphylococcus aureus ATCC 25923 at 100 ug/ml after 24 hrs by agar well diffusion method). Conditions: ATCC 25923, 24 h, read-out: IZ.
Format: functional
Outline: (§1)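 Agar well diffusion on Mueller Hinton agar (20 mL per dish), seeded homogeneously with liquid bacterial culture by spread plating. Samples loaded directly into wells, dimethylformamide as solvent control, ampicillin as reference drug. Plates incubated at 37 °C for 24 h. All determinations done in triplicate.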

Row | SMILES | zone of inhibition at 100 µg/mL [mm]
1 | O=Nc1c(-c2cc3ccccc3oc2=O)nc2sc(Cc3noc4ccccc34)nn12 | 14
2 | COc1ccc(-c2nc3sc(Cc4noc5ccccc45)nn3c2N=O)cc1 | 13
3 | O=c1oc2ccccc2cc1-c1nc2sc(Cc3noc4ccccc34)nn2c1Br | 15
4 | COc1ccc(-c2nc3sc(Cc4noc5ccccc45)nn3c2SC#N)cc1 | 9
5 | O=Nc1c(-c2ccccc2)nc2sc(Cc3noc4ccccc34)nn12 | 18
6 | N#CSc1c(-c2ccccc2)nc2sc(Cc3noc4ccccc34)nn12 | 16
7 | Nc1nnc(Cc2noc3ccccc23)s1 | 15
8 | O=[N+]([O-])c1ccc(-c2nc3sc(Cc4noc5ccccc45)nn3c2Br)cc1 | 11

Each molecule was assayed on Bacillus subtilis (assay: Antibacterial activity against Bacillus subtilis ATCC 6633 at 100 ug/ml after 24 hrs by agar well diffusion method). Conditions: ATCC 6633, 24 h, read-out: IZ.
Format: functional
Outline: as §1

Row | SMILES | zone of inhibition at 100 µg/mL [mm]
9 | O=Nc1c(-c2cc3ccccc3oc2=O)nc2sc(Cc3noc4ccccc34)nn12 | 15
10 | COc1ccc(-c2nc3sc(Cc4noc5ccccc45)nn3c2N=O)cc1 | 11
11 | O=c1oc2ccccc2cc1-c1nc2sc(Cc3noc4ccccc34)nn2c1Br | 10
12 | COc1ccc(-c2nc3sc(Cc4noc5ccccc45)nn3c2SC#N)cc1 | 15
13 | O=Nc1c(-c2ccccc2)nc2sc(Cc3noc4ccccc34)nn12 | 13
14 | N#CSc1c(-c2ccccc2)nc2sc(Cc3noc4ccccc34)nn12 | 14
15 | Nc1nnc(Cc2noc3ccccc23)s1 | 15
16 | O=[N+]([O-])c1ccc(-c2nc3sc(Cc4noc5ccccc45)nn3c2Br)cc1 | 12

What follows are molecules tested on Escherichia coli (assay: Antibacterial activity against Escherichia coli ATCC 35218 at 100 ug/ml after 24 hrs by agar well diffusion method). Conditions: ATCC 35218, 24 h, read-out: IZ.
Format: functional
Outline: as §1

Row | SMILES | zone of inhibition at 100 µg/mL [mm]
17 | O=Nc1c(-c2cc3ccccc3oc2=O)nc2sc(Cc3noc4ccccc34)nn12 | 12
18 | COc1ccc(-c2nc3sc(Cc4noc5ccccc45)nn3c2N=O)cc1 | 16
19 | O=c1oc2ccccc2cc1-c1nc2sc(Cc3noc4ccccc34)nn2c1Br | 13
20 | COc1ccc(-c2nc3sc(Cc4noc5ccccc45)nn3c2SC#N)cc1 | 13
21 | O=Nc1c(-c2ccccc2)nc2sc(Cc3noc4ccccc34)nn12 | 11
22 | N#CSc1c(-c2ccccc2)nc2sc(Cc3noc4ccccc34)nn12 | 12
23 | Nc1nnc(Cc2noc3ccccc23)s1 | 10
24 | O=[N+]([O-])c1ccc(-c2nc3sc(Cc4noc5ccccc45)nn3c2Br)cc1 | 10

These molecules were tested on Pseudomonas aeruginosa (assay: Antibacterial activity against Pseudomonas aeruginosa ATCC 10145 at 100 ug/ml after 24 hrs by agar well diffusion method). Conditions: ATCC 10145, 24 h, read-out: IZ.
Format: functional
Outline: as §1

Row | SMILES | zone of inhibition at 100 µg/mL [mm]
25 | O=Nc1c(-c2cc3ccccc3oc2=O)nc2sc(Cc3noc4ccccc34)nn12 | 14
26 | COc1ccc(-c2nc3sc(Cc4noc5ccccc45)nn3c2N=O)cc1 | 8
27 | O=c1oc2ccccc2cc1-c1nc2sc(Cc3noc4ccccc34)nn2c1Br | 14
28 | COc1ccc(-c2nc3sc(Cc4noc5ccccc45)nn3c2SC#N)cc1 | 19
29 | O=Nc1c(-c2ccccc2)nc2sc(Cc3noc4ccccc34)nn12 | 10
30 | N#CSc1c(-c2ccccc2)nc2sc(Cc3noc4ccccc34)nn12 | 17
31 | Nc1nnc(Cc2noc3ccccc23)s1 | 14
32 | O=[N+]([O-])c1ccc(-c2nc3sc(Cc4noc5ccccc45)nn3c2Br)cc1 | 11

The molecules below were run on Candida albicans (assay: Antifungal activity against Candida albicans at 100 ug/ml after 72 hrs by agar well diffusion method). Conditions: read-out: IZ.
Format: functional
Outline: (§2)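 Fungi grown on Potato Dextrose Agar (20 mL per dish), seeded homogeneously with liquid culture by spread plating. Samples loaded directly into agar wells, with dimethylformamide as solvent control and clotrimazole as reference drug. Plates incubated at 25 °C for 72 h, triplicate determinations.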

Row | SMILES | zone of inhibition at 100 µg/mL [mm]
33 | O=Nc1c(-c2cc3ccccc3oc2=O)nc2sc(Cc3noc4ccccc34)nn12 | 15
34 | COc1ccc(-c2nc3sc(Cc4noc5ccccc45)nn3c2N=O)cc1 | 14
35 | O=c1oc2ccccc2cc1-c1nc2sc(Cc3noc4ccccc34)nn2c1Br | 14
36 | COc1ccc(-c2nc3sc(Cc4noc5ccccc45)nn3c2SC#N)cc1 | 20
37 | O=Nc1c(-c2ccccc2)nc2sc(Cc3noc4ccccc34)nn12 | 13
38 | N#CSc1c(-c2ccccc2)nc2sc(Cc3noc4ccccc34)nn12 | 12
39 | Nc1nnc(Cc2noc3ccccc23)s1 | 14
40 | O=[N+]([O-])c1ccc(-c2nc3sc(Cc4noc5ccccc45)nn3c2Br)cc1 | 9

The molecules below were run on Aspergillus fumigatus (assay: Antifungal activity against Aspergillus fumigatus at 100 ug/ml after 72 hrs by agar well diffusion method). Conditions: read-out: IZ.
Format: functional
Outline: as §2

Row | SMILES | zone of inhibition at 100 µg/mL [mm]
41 | O=Nc1c(-c2cc3ccccc3oc2=O)nc2sc(Cc3noc4ccccc34)nn12 | 12
42 | COc1ccc(-c2nc3sc(Cc4noc5ccccc45)nn3c2N=O)cc1 | 10
43 | O=c1oc2ccccc2cc1-c1nc2sc(Cc3noc4ccccc34)nn2c1Br | 17
44 | COc1ccc(-c2nc3sc(Cc4noc5ccccc45)nn3c2SC#N)cc1 | 16
45 | O=Nc1c(-c2ccccc2)nc2sc(Cc3noc4ccccc34)nn12 | 16
46 | N#CSc1c(-c2ccccc2)nc2sc(Cc3noc4ccccc34)nn12 | 15
47 | Nc1nnc(Cc2noc3ccccc23)s1 | 11
48 | O=[N+]([O-])c1ccc(-c2nc3sc(Cc4noc5ccccc45)nn3c2Br)cc1 | 8

What follows are molecules tested on Staphylococcus aureus (assay: Antibacterial activity against Staphylococcus aureus ATCC 25923 after 24 hrs by agar well diffusion method). Conditions: ATCC 25923, 24 h.
Format: functional
Outline: as §1

Row | SMILES | MIC [mg/L]
49 | O=Nc1c(-c2cc3ccccc3oc2=O)nc2sc(Cc3noc4ccccc34)nn12 | 1.5 (≈ 3.49 µM)
50 | COc1ccc(-c2nc3sc(Cc4noc5ccccc45)nn3c2N=O)cc1 | 1.5 (≈ 3.83 µM)
51 | O=c1oc2ccccc2cc1-c1nc2sc(Cc3noc4ccccc34)nn2c1Br | 2 (≈ 4.17 µM)
52 | COc1ccc(-c2nc3sc(Cc4noc5ccccc45)nn3c2SC#N)cc1 | 2 (≈ 4.77 µM)
53 | O=Nc1c(-c2ccccc2)nc2sc(Cc3noc4ccccc34)nn12 | 1 (≈ 2.77 µM)
54 | N#CSc1c(-c2ccccc2)nc2sc(Cc3noc4ccccc34)nn12 | 1.5 (≈ 3.85 µM)
55 | Nc1nnc(Cc2noc3ccccc23)s1 | 1.5 (≈ 6.46 µM)
56 | O=[N+]([O-])c1ccc(-c2nc3sc(Cc4noc5ccccc45)nn3c2Br)cc1 | 2 (≈ 4.38 µM)

These molecules were tested on Bacillus subtilis (assay: Antibacterial activity against Bacillus subtilis ATCC 6633 after 24 hrs by agar well diffusion method). Conditions: ATCC 6633, 24 h.
Format: functional
Outline: as §1

Row | SMILES | MIC [mg/L]
57 | O=Nc1c(-c2cc3ccccc3oc2=O)nc2sc(Cc3noc4ccccc34)nn12 | 1.5 (≈ 3.49 µM)
58 | COc1ccc(-c2nc3sc(Cc4noc5ccccc45)nn3c2N=O)cc1 | 3 (≈ 7.66 µM)
59 | O=c1oc2ccccc2cc1-c1nc2sc(Cc3noc4ccccc34)nn2c1Br | 3 (≈ 6.26 µM)
60 | COc1ccc(-c2nc3sc(Cc4noc5ccccc45)nn3c2SC#N)cc1 | 1 (≈ 2.38 µM)
61 | O=Nc1c(-c2ccccc2)nc2sc(Cc3noc4ccccc34)nn12 | 2 (≈ 5.53 µM)
62 | N#CSc1c(-c2ccccc2)nc2sc(Cc3noc4ccccc34)nn12 | 1.5 (≈ 3.85 µM)
63 | Nc1nnc(Cc2noc3ccccc23)s1 | 1 (≈ 4.31 µM)
64 | O=[N+]([O-])c1ccc(-c2nc3sc(Cc4noc5ccccc45)nn3c2Br)cc1 | 2.5 (≈ 5.48 µM)

The molecules below were run on Escherichia coli (assay: Antibacterial activity against Escherichia coli ATCC 35218 after 24 hrs by agar well diffusion method). Conditions: ATCC 35218, 24 h.
Format: functional
Outline: as §1

Row | SMILES | MIC [mg/L]
65 | O=Nc1c(-c2cc3ccccc3oc2=O)nc2sc(Cc3noc4ccccc34)nn12 | 3 (≈ 6.99 µM)
66 | COc1ccc(-c2nc3sc(Cc4noc5ccccc45)nn3c2N=O)cc1 | 2 (≈ 5.11 µM)
67 | O=c1oc2ccccc2cc1-c1nc2sc(Cc3noc4ccccc34)nn2c1Br | 2.5 (≈ 5.22 µM)
68 | COc1ccc(-c2nc3sc(Cc4noc5ccccc45)nn3c2SC#N)cc1 | 3 (≈ 7.15 µM)
69 | O=Nc1c(-c2ccccc2)nc2sc(Cc3noc4ccccc34)nn12 | 3 (≈ 8.3 µM)
70 | N#CSc1c(-c2ccccc2)nc2sc(Cc3noc4ccccc34)nn12 | 3 (≈ 7.7 µM)
71 | Nc1nnc(Cc2noc3ccccc23)s1 | 3.5 (≈ 15.1 µM)
72 | O=[N+]([O-])c1ccc(-c2nc3sc(Cc4noc5ccccc45)nn3c2Br)cc1 | 3.5 (≈ 7.67 µM)

What follows are molecules tested on Pseudomonas aeruginosa (assay: Antibacterial activity against Pseudomonas aeruginosa ATCC 10145 after 24 hrs by agar well diffusion method). Conditions: ATCC 10145, 24 h.
Format: functional
Outline: as §1

Row | SMILES | MIC [mg/L]
73 | O=Nc1c(-c2cc3ccccc3oc2=O)nc2sc(Cc3noc4ccccc34)nn12 | 2.5 (≈ 5.82 µM)
74 | COc1ccc(-c2nc3sc(Cc4noc5ccccc45)nn3c2N=O)cc1 | 3.5 (≈ 8.94 µM)
75 | O=c1oc2ccccc2cc1-c1nc2sc(Cc3noc4ccccc34)nn2c1Br | 2.5 (≈ 5.22 µM)
76 | COc1ccc(-c2nc3sc(Cc4noc5ccccc45)nn3c2SC#N)cc1 | 1.5 (≈ 3.58 µM)
77 | O=Nc1c(-c2ccccc2)nc2sc(Cc3noc4ccccc34)nn12 | 3 (≈ 8.3 µM)
78 | N#CSc1c(-c2ccccc2)nc2sc(Cc3noc4ccccc34)nn12 | 2 (≈ 5.14 µM)
79 | Nc1nnc(Cc2noc3ccccc23)s1 | 2.5 (≈ 10.8 µM)
80 | O=[N+]([O-])c1ccc(-c2nc3sc(Cc4noc5ccccc45)nn3c2Br)cc1 | 3 (≈ 6.57 µM)

These molecules were tested on Candida albicans (assay: Antifungal activity against Candida albicans after 72 hrs by agar well diffusion method). Conditions: not given.
Format: functional
Outline: as §2

Row | SMILES | MIC [mg/L]
81 | O=Nc1c(-c2cc3ccccc3oc2=O)nc2sc(Cc3noc4ccccc34)nn12 | 3 (≈ 6.99 µM)
82 | COc1ccc(-c2nc3sc(Cc4noc5ccccc45)nn3c2N=O)cc1 | 3 (≈ 7.66 µM)
83 | O=c1oc2ccccc2cc1-c1nc2sc(Cc3noc4ccccc34)nn2c1Br | 3 (≈ 6.26 µM)
84 | COc1ccc(-c2nc3sc(Cc4noc5ccccc45)nn3c2SC#N)cc1 | 2.5 (≈ 5.96 µM)
85 | O=Nc1c(-c2ccccc2)nc2sc(Cc3noc4ccccc34)nn12 | 3.5 (≈ 9.68 µM)
86 | N#CSc1c(-c2ccccc2)nc2sc(Cc3noc4ccccc34)nn12 | 3.5 (≈ 8.99 µM)
87 | Nc1nnc(Cc2noc3ccccc23)s1 | 3 (≈ 12.9 µM)
88 | O=[N+]([O-])c1ccc(-c2nc3sc(Cc4noc5ccccc45)nn3c2Br)cc1 | 4 (≈ 8.77 µM)

These molecules were tested on Aspergillus fumigatus (assay: Antifungal activity against Aspergillus fumigatus after 72 hrs by agar well diffusion method). Conditions: not given.
Format: functional
Outline: as §2

Row | SMILES | MIC [mg/L]
89 | O=Nc1c(-c2cc3ccccc3oc2=O)nc2sc(Cc3noc4ccccc34)nn12 | 3.5 (≈ 8.15 µM)
90 | COc1ccc(-c2nc3sc(Cc4noc5ccccc45)nn3c2N=O)cc1 | 4 (≈ 10.2 µM)
91 | O=c1oc2ccccc2cc1-c1nc2sc(Cc3noc4ccccc34)nn2c1Br | 2.5 (≈ 5.22 µM)
92 | COc1ccc(-c2nc3sc(Cc4noc5ccccc45)nn3c2SC#N)cc1 | 2.5 (≈ 5.96 µM)
93 | O=Nc1c(-c2ccccc2)nc2sc(Cc3noc4ccccc34)nn12 | 2.5 (≈ 6.92 µM)
94 | N#CSc1c(-c2ccccc2)nc2sc(Cc3noc4ccccc34)nn12 | 2.5 (≈ 6.42 µM)
95 | Nc1nnc(Cc2noc3ccccc23)s1 | 3.5 (≈ 15.1 µM)
96 | O=[N+]([O-])c1ccc(-c2nc3sc(Cc4noc5ccccc45)nn3c2Br)cc1 | 4.5 (≈ 9.86 µM)
